Experimental data as given in ChEMBL document CHEMBL4814043, “Optimization of a urea-containing series of nicotinamide phosphoribosyltransferase (NAMPT) activators” (Bioorg Med Chem Lett, 2021).
Converted amounts (≈) assume the structure as drawn. Each block holds one molecule with its values, some of them ahead of it. The source made the active and inactive calls. The rule behind the calls is not given here.

Legend:
[1] = target: T1, Nicotinamide phosphoribosyltransferase (Homo sapiens, UniProt P43490); experiment: Activation of human NAMPT
Target sequence in this assay (P43490 whole entry): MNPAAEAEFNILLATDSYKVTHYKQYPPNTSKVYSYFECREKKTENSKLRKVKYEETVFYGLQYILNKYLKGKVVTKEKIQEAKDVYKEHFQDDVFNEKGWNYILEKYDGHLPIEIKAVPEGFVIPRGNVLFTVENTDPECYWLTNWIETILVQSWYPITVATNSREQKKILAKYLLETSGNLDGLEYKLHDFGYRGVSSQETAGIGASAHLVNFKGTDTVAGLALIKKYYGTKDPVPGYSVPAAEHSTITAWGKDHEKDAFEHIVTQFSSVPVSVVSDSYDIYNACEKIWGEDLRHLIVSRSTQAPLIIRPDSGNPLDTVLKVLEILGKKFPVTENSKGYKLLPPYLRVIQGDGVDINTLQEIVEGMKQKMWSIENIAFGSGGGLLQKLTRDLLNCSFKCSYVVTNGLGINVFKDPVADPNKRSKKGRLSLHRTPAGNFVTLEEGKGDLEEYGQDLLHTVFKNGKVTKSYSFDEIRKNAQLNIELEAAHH

[2] = Volume of distribution in mouse at 1 mg/kg, iv; format: ADME, organism-based; settings: in vivo
[3] = Cmax in mouse at 10 mg/kg, po; format: ADME, organism-based; parameters: route oral, dose 10 mg/kg; settings: in vivo
[4] = Oral bioavailability in mouse at 10 mg/kg; format: ADME, organism-based; settings: in vivo
[5] = Half life in mouse at 10 mg/kg, po; format: ADME, organism-based; settings: in vivo
[6] = AUC in mouse at 10 mg/kg, po; format: ADME, organism-based; parameters: dose 10 mg/kg; settings: in vivo
[7] = Plasma clearance in mouse at 1 mg/kg, iv; format: ADME, organism-based
[8] = target: T1, Nicotinamide phosphoribosyltransferase; experiment: Activation of NAMPT in human A549 cells assessed as increase in NAD+ level at 10 uM incubated for 4 hrs by LC-MS/MS analysis; format: cell-based; settings: filed as activator
How it was run: (§1)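 A549 cells exposed to 10 µM compound or DMSO vehicle for 4 hr, then harvested; NMN and NAD+ quantified by LC-MS/MS and normalized to cell protein; significance vs. vehicle control by P value.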
Target sequence in this assay (P43490 whole entry, looked up): as the sequence (P43490 whole entry) above

CYP2D6 = CYP2D6 (Homo sapiens, UniProt P10635); experiment: Inhibition of CYP2D6 (unknown origin) at 10 uM measured after 10 mins; format: ADME
How it was run: (§2)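 Each CYP isoform (1A2, 2C9, 2D6, 3A4) reacted with compound at 10 µM for 10 min; value reported as percent inhibition.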

[9] = Permeability of compound at pH 7.4 by PAMPA assay; format: ADME; settings: read-out: permeability
[10] = Metabolic stability in human liver microsomes assessed as parent compound remaining at 1 uM measured after 30 mins; format: ADME, Microsome; settings: read-out: Stabilty
How it was run: (§3)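 Compound at 1 µM incubated with human or mouse microsomes for 30 min; read-out is percent parent remaining.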

[11] = target: T1, Nicotinamide phosphoribosyltransferase; experiment: Activation of NAMPT in human A549 cells assessed as increase in NMN level at 10 uM incubated for 4 hrs by LC-MS/MS analysis; format: cell-based; settings: filed as activator; how it was run: as §1
Target sequence in this assay (P43490 whole entry, looked up): as the sequence (P43490 whole entry) above

[12] = 1-Octanol/PBS buffer distribution coefficient, log D of the compound at pH 7.4; format: physicochemical
How it was run: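 Partitioning measured between 1-octanol and phosphate-buffered saline at pH 7.4.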

[13] = Metabolic stability in mouse liver microsomes assessed as parent compound remaining at 1 uM measured after 30 mins; format: ADME, Microsome; settings: read-out: Stabilty; how it was run: as §3
[14] = Permeability of compound at pH 5 by PAMPA assay; format: ADME; settings: read-out: permeability
[15] = Solubility of compound at pH 6.8; format: physicochemical; settings: buffer
[16] = Solubility of compound at pH 1.2; format: physicochemical; settings: buffer
CYP3A4 = CYP3A4 (Homo sapiens, UniProt P08684); experiment: Inhibition of CYP3A4 (unknown origin) at 10 uM measured after 10 mins; format: ADME; how it was run: as §2
CYP1A2 = target: T2, CYP1A2 (Homo sapiens, UniProt P05177); experiment: Inhibition of CYP1A2 (unknown origin) at 10 uM measured after 10 mins; format: ADME; how it was run: as §2
T2 sequence (P05177 whole entry): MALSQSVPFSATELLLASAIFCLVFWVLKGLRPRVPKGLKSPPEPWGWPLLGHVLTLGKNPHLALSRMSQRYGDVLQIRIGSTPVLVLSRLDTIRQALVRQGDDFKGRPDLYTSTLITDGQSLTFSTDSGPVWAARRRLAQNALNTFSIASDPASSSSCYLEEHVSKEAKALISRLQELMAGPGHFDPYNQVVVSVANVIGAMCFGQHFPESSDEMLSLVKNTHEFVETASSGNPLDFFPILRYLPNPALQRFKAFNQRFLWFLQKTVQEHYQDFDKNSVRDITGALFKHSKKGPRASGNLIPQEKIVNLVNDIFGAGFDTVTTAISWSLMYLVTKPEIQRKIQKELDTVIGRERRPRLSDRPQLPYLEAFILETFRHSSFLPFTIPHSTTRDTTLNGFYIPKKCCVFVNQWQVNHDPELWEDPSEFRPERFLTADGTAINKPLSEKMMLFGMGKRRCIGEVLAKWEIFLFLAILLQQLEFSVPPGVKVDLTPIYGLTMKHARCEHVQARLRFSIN

CYP2C9 = CYP2C9 (Homo sapiens, UniProt P11712); experiment: Inhibition of CYP2C9 (unknown origin) at 10 uM measured after 10 mins; format: ADME; how it was run: as §2
Chain of CYP2C9 (P11712 whole entry): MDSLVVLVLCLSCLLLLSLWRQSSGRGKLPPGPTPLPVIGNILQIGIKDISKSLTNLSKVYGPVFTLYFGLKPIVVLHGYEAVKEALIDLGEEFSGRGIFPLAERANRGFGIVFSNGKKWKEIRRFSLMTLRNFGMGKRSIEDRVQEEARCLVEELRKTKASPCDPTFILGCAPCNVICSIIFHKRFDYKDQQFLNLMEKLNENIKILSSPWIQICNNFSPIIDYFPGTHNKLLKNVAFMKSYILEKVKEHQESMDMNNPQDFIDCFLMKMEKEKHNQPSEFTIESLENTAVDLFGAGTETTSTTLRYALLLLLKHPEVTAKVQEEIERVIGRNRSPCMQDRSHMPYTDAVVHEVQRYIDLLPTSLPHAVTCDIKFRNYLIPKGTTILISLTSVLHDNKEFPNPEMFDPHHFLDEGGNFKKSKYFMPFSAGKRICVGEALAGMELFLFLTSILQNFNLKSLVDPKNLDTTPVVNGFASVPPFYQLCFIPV

Chain of CYP3A4 (P08684 whole entry): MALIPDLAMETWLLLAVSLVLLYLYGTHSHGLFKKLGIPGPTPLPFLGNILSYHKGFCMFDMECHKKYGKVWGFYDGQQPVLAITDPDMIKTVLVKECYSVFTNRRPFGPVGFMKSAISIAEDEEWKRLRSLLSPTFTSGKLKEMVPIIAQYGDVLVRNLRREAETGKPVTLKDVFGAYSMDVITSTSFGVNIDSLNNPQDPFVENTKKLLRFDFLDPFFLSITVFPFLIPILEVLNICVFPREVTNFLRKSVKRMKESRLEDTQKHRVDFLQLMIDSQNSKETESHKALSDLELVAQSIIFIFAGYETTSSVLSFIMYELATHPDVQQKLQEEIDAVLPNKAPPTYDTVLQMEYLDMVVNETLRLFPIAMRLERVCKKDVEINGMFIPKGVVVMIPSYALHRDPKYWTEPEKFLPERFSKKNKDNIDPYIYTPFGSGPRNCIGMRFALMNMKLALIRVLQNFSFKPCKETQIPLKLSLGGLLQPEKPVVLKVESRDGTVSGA
Chain of CYP2D6 (P10635 whole entry, canonical isoform): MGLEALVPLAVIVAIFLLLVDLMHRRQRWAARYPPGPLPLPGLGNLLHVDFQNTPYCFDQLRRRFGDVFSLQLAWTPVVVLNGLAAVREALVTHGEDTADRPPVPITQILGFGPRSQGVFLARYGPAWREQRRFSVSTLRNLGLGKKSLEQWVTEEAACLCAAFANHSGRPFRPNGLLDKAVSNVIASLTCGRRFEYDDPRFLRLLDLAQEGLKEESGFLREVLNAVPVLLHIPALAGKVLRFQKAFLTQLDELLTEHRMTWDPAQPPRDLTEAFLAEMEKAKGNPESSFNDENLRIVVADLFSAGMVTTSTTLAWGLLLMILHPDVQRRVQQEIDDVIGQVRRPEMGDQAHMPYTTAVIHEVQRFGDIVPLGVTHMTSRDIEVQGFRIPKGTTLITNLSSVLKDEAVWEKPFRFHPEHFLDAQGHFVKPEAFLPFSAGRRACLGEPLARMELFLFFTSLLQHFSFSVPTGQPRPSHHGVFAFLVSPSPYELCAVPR

Compound: CCOC(=O)c1ccc(NC(=O)NCc2ccncn2)cc1
EC50 [1]: 13.6 µM

Compound: CCOC(=O)c1ccc(NC(=O)NCc2c[nH]nn2)cc1
EC50 [1]: 7.75 µM

Compound: CCOC(=O)c1ccc(NC(=O)NCc2ccnnc2)cc1
EC50 [1]: > 100 µM

Compound: CCOC(=O)c1ccc(N(C)C(=O)NCc2ccncc2)cc1
EC50 [1]: > 100 µM

Compound: CCOC(=O)c1ccc(NC(=O)OCc2ccncc2)cc1
EC50 [1]: 10.8 µM

Compound: O=C(NCc1cnco1)Nc1ccc(S(=O)(=O)c2cccc(OC(F)(F)F)c2)cc1
Vd [2]: 0.58 L/kg
Cmax [3]: 15300 ng/mL
bioavailability [4]: > 100%
half-life [5]: 2.3 h
AUC [6]: 45200 ng·h/mL
clearance [7]: 4 mL/min/kg

Compound: CCOC(=O)c1ccc(N/C(=N\C#N)NCc2ccncc2)cc1
EC50 [1]: 41.4 µM

Compound: CCOC(=O)c1ccc(NC(=O)CCc2ccncc2)cc1
EC50 [1]: 15.9 µM

Compound: CN(Cc1ccccc1)S(=O)(=O)c1ccc(NC(=O)NCc2ccncc2)cc1
Vd [2]: 1.37 L/kg
Cmax [3]: 4950 ng/mL
bioavailability [4]: > 100%
half-life [5]: 0.6 h
AUC [6]: 4510 ng·h/mL
clearance [7]: 43 mL/min/kg

Compound: CCOC(=O)c1ccc(CC(=O)NCc2ccncc2)cc1
EC50 [1]: > 100 µM

Compound: CCOC(=O)c1ccc(NC(=O)N(C)Cc2ccncc2)cc1
EC50 [1]: > 100 µM

Compound: CCOC(=O)c1ccc(NC(=O)NCc2cocn2)cc1
EC50 [1]: 27.6 µM

Compound: CCOC(=O)c1ccc(NC(=O)NCc2cc[nH]n2)cc1
EC50 [1]: 69 µM

Compound: CCOC(=O)c1ccc(NC(=S)NCc2ccncc2)cc1
EC50 [1]: 9.77 µM

The remaining molecules from weak to strong by EC50 [1], led by results:

EC50 [1]: 3.23 µM
Compound: CNS(=O)(=O)c1ccc(NC(=O)NCc2ccncc2)cc1

EC50 [1]: 3.11 µM
Compound: CN(C)S(=O)(=O)c1ccc(NC(=O)NCc2ccncc2)cc1

EC50 [1]: 2.28 µM
Compound: CCOC(=O)c1ccc(NC(=O)NC(C)c2ccncc2)cc1 (stereo not given)

EC50 [1]: 1.85 µM
Compound: CCOC(=O)c1ccc(NC(=O)NCc2cn[nH]c2)cc1

EC50 [1]: 1.37 µM
Compound: CCOC(=O)c1ccc(NC(=O)NCc2ccccc2)cc1

EC50 [1]: 0.41 µM
Compound: O=C(NCc1ccncc1)Nc1ccc(S(=O)(=O)Nc2ccccc2)cc1

EC50 [1]: 0.279 µM
Compound: O=C(NCc1ccncc1)Nc1ccc(S(=O)(=O)N2CC3CCC(C2)O3)cc1

Vd [2]: 0.6 L/kg
Cmax [3]: 7860 ng/mL
bioavailability [4]: 47%
half-life [5]: 1 h
EC50 [1]: 0.142 µM
AUC [6]: 4270 ng·h/mL
clearance [7]: 20 mL/min/kg
Compound: O=C(NCc1ccncc1)Nc1ccc(S(=O)(=O)N2CCc3ccccc3C2)cc1

EC50 [1]: 0.126 µM
Compound: O=C(NCc1ccncc1)Nc1ccc(S(=O)(=O)c2ccc(Cl)cc2)cc1

EC50 [1]: 0.123 µM
Compound: CN(C1CCCC1)S(=O)(=O)c1ccc(NC(=O)NCc2ccncc2)cc1

EC50 [1]: 0.102 µM
Compound: O=C(NCc1ccncc1)Nc1ccc(S(=O)(=O)NCc2ccccc2)cc1

EC50 [1]: 0.085 µM
Compound: O=C(NCc1ccncc1)Nc1ccc(S(=O)(=O)c2ccccc2)cc1

EC50 [1]: 0.077 µM
Compound: O=C(NCc1cnco1)Nc1ccc(S(=O)(=O)c2ccccc2)cc1

Vd [2]: 1.12 L/kg
Cmax [3]: 2230 ng/mL
bioavailability [4]: 45%
half-life [5]: 2.5 h
EC50 [1]: 0.028 µM
AUC [6]: 9340 ng·h/mL
clearance [7]: 8 mL/min/kg
Compound: O=C(NCc1cn[nH]c1)Nc1ccc(S(=O)(=O)c2ccccc2)cc1

Activity [8]: Active
Vd [2]: 0.61 L/kg
inhibition at 10 min, 10 µM (CYP2D6): 95%
Papp [9]: 0.04 ×10⁻⁶ cm/s
remaining at 0.5 h, 1 µM [10]: 87%
Activity [11]: Active
logD [12]: 3.1
remaining at 0.5 h, 1 µM [13]: 18%
Cmax [3]: 9550 ng/mL
bioavailability [4]: 80%
half-life [5]: 3.2 h
EC50 [1]: 0.023 µM
AUC [6]: 54500 ng·h/mL
Papp [14]: < 0.01 ×10⁻⁶ cm/s
solubility [15]: 8.5 µg/mL (≈ 21.7 µM)
solubility [16]: 110 µg/mL (≈ 281 µM)
inhibition at 10 min, 10 µM (CYP3A4): 0%
inhibition at 10 min, 10 µM (CYP1A2): 65%
inhibition at 10 min, 10 µM (CYP2C9): 96%
clearance [7]: 3 mL/min/kg
Compound: O=C(NCc1cn[nH]c1)Nc1ccc(S(=O)(=O)c2ccc(Cl)cc2)cc1
